Assay [1] concerns CCRF-CEM. Briefly: Cytotoxicity was assessed using human leukemic cell line CCRF-CEM. The assay is classed as functional, cell-based. In a few lines:
(§1)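 Viability was read by a modified tetrazolium dye reduction method. Cells were harvested in logarithmic growth and seeded at 6.7 × 10^4 cells/well. They were grown in RPMI 1640 with L-glutamine and 10% FBS and cultured with the compounds. The IC50 was taken as the read-out.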

Assay [2] has as its system CCRF-CEM. Briefly: Relative potency compared to cytotoxicity against CCRF-CEM cell line of etoposide. The assay is classed as functional, Homo sapiens. The essentials:
(§2)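 Relative potency compares each compound with etoposide, the reference, using IC50s from the same modified tetrazolium dye reduction viability assay. Cells were seeded at 6.7 × 10^4 cells/well in RPMI 1640 with L-glutamine and 10% FBS.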

The subject of assay [3] is HL-60. Description: Cytotoxicity was assessed using vincristine-resistant human leukemic cell line HL60/Vinc. The class given is functional, cell-based. In a few lines: (§3)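 Modified tetrazolium dye reduction viability assay on log-phase cells seeded at 6.7 × 10^4 cells/well in RPMI 1640 with L-glutamine and 10% FBS, cultured with compounds. HL60/ADR overexpresses MRP but not Pgp; HL60/Vinc overexpresses Pgp but not MRP. IC50 values are averages of 2 determinations from a single experiment.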

Assay [4] concerns HL-60. Briefly: Resistance factor was determined using the ratio of (IC50) of drug resistance cells/drug sensitive cells in HL60/Vinc cell line. The assay is classed as functional, Homo sapiens. In a few lines: (§4)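 Resistance factor = IC50 in the drug-resistant line (HL60/ADR, which overexpresses MRP, or HL60/Vinc, which overexpresses Pgp) divided by IC50 in the drug-sensitive cells. IC50s came from the tetrazolium dye reduction viability assay, as averages of 2 determinations in a single experiment.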

Assay [5] concerns HL-60. Briefly: Resistance factor was determined using the ratio of (IC50) of drug resistance cells/drug sensitive cells in HL60/ADR cell line. The class given is functional, Homo sapiens. The essentials:
as §4

The test system of assay [6] is HL-60. Briefly: Cytotoxicity was assessed using drug-sensitive human leukemic cell line HL60/S. The assay is classed as functional, cell-based. The essentials: as §1
Assay [7] concerns HL-60. Briefly: Cytotoxicity was assessed using adriamycin-resistant human leukemic cell line HL60/ADR. The assay is classed as functional, cell-based. In a few lines:
as §3

Assay [8] has as its system HL-60. Description: Relative potency compared to cytotoxicity against HL60/S cell line of etoposide. The assay is classed as functional, Homo sapiens. In a few lines: as §2
For assay [9], the system named is CCRF-CEM. Briefly: Relative potency in comparison to etoposide. The class given is functional, Homo sapiens. The essentials: as §2
Where [10] appears, read: Homo sapiens, HL-60, read-out: IC50.

Each structure is given as a SMILES string. Converted amounts (≈) assume the structure as drawn.

Broadly, the IC50 is the concentration at which inhibition is half-maximal. Regarding `COc1cc([C@H]2c3cc4c(cc3C[C@H]3COC[C@@H]32)OCO4)cc(OC)c1OC`, the half-maximal inhibitory concentration (IC50) in the assay on CCRF-CEM [1] is 8.15 µg/mL (≈ 21.2 µM); with HL-60 [3], 3.06 µg/mL (≈ 7.96 µM); with HL-60 [6] (setting [10]), 7.09 µg/mL (≈ 18.5 µM); in the assay on HL-60 [7] (setting [10]), 4.86 µg/mL (≈ 12.6 µM). The Relative potency amounted to 0.14 in the assay with CCRF-CEM [2] and 0.23 with HL-60 [8]. Further, the RF stood at 0.4 in the assay with HL-60 [4] and 0.7 with HL-60 [5].

`COc1ccc([C@@H]2c3cc(OC)c(OC)cc3C[C@H]3COC[C@@H]32)cc1OC`: the IC50 is 38.5 µg/mL (≈ 104 µM) in the assay with CCRF-CEM [1], 36.1 µg/mL (≈ 97.4 µM) in the assay on HL-60 [3], 117.178 µg/mL (≈ 316 µM) with HL-60 [6] (hl-60) and 23.3 µg/mL (≈ 63 µM) with HL-60 [7] (setting [10]). Also, the Relative potency in the assay on CCRF-CEM [2] turned out to be 0.03; in the assay with HL-60 [8], 0.01. Also, the RF in the assay on HL-60 [4] was determined as 0.3; in the assay with HL-60 [5], 0.2.

Turning to `COc1ccc([C@H]2c3cc(OC)c(OC)cc3C[C@H]3COC[C@@H]32)cc1OC`, the half-inhibitory concentration (IC50) worked out at 21.9 µg/mL (≈ 59 µM) in the assay with CCRF-CEM [1], 14.7 µg/mL (≈ 39.8 µM) in the assay with HL-60 [3], 36.3 µg/mL (≈ 97.9 µM) in the assay on HL-60 [6] (setting [10]) and 26.1 µg/mL (≈ 70.3 µM) in the assay on HL-60 [7] (setting [10]). In addition, the Relative potency in the assay on CCRF-CEM [2] and with HL-60 [8] was 0.05 in each case. Moreover, the RF is 0.4 with HL-60 [4] and 0.7 in the assay with HL-60 [5].

Take `COc1cc2c(cc1OC)C(c1cc(OC)c(OC)c(OC)c1)[C@H]1COC[C@@H]1C2` (some centres not stated): the concentration for half-maximal inhibition (IC50) in the assay on CCRF-CEM [1] amounted to 0.47 µg/mL (≈ 1.17 µM); with HL-60 [3], 0.314 µg/mL (≈ 0.784 µM); in the assay with HL-60 [6] (setting [10]), 0.533 µg/mL (≈ 1.33 µM); in the assay with HL-60 [7] (setting [10]), 0.362 µg/mL (≈ 0.904 µM). The Relative potency in the assay with CCRF-CEM [2] is reported as 2.4; with HL-60 [8] it was 3.08. Moreover, the RF stood at 0.6 in the assay with HL-60 [4] and 0.7 in the assay on HL-60 [5].

In the case of `COc1cc([C@@H]2c3cc4c(cc3C[C@H]3COC[C@@H]32)OCO4)cc(OC)c1OC`, the IC50 was 0.043 µg/mL (≈ 0.112 µM) with CCRF-CEM [1], 0.015 µg/mL (≈ 0.039 µM) in the assay on HL-60 [3], 0.03 µg/mL (≈ 0.078 µM) with HL-60 [6] (setting [10]) and 0.019 µg/mL (≈ 0.0494 µM) with HL-60 [7] (setting [10]). For the same molecule, the Relative potency in the assay on CCRF-CEM [2] was 27; in the assay with HL-60 [8] it was 54.8. Moreover, the figures for the RF in the assay with HL-60 [4] and with HL-60 [5] were 0.5 and 0.6, respectively.

Turning to `COc1cc([C@@H]2c3cc4c(cc3[C@@H](O[C@@H]3O[C@@H]5CO[C@@H](C)O[C@H]5[C@H](O)[C@H]3O)[C@H]3COC(=O)[C@H]23)OCO4)cc(OC)c1O` [ETOPOSIDE], the half-inhibitory concentration (IC50) is 1.15 µg/mL (≈ 1.95 µM) in the assay with CCRF-CEM [1], 18.1 µg/mL (≈ 30.7 µM) with HL-60 [3], 1.64 µg/mL (≈ 2.79 µM) in the assay on HL-60 [6] (setting [10]) and 54.94 µg/mL (≈ 93.3 µM) in the assay with HL-60 [7] (hl-60). The molecule further came in with a Relative potency in the assay on CCRF-CEM [9] of 1. The RF amounted to 11 in the assay on HL-60 [4] and 33 in the assay on HL-60 [5].

The record behind these values is ChEMBL document CHEMBL1134605, “Cytotoxic responses to aromatic ring and configurational variations in alpha-conidendrin, podophyllotoxin, and sikkimotoxin derivatives” (J Med Chem, 2001).
